Results: ChEMBL document CHEMBL3046412, “Ring substituted 3-phenyl-1-(2-pyrazinyl)-2-propen-1-ones as potential photosynthesis-inhibiting, antifungal and antimycobacterial agents” (Farmaco, 2002)
In brackets after ≈: the same amount, converted by molar mass.

Key:
[1] = test system: Trichophyton mentagrophytes; assay: Antifungal activity against Trichophyton mentagrophytes 445 after 120 hr by microdilution broth method; format: functional; conditions: Trichophyton mentagrophytes, 445, 120 h
How it was run: (§1)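 Broth microdilution in RPMI 1640 buffered to pH 7.0 with 0.165 M MOPS; compounds in DMSO, with compound-free controls. Strain subcultured and kept on Sabouraud dextrose agar at 4 °C. Conidia were suspended in sterile 0.85% saline, counted in a Bürker chamber to 1.0–5.0×10⁵ cfu ml⁻¹ stock, and diluted 1:20 in medium. Static incubation at 35 °C. MIC is 80% growth inhibition versus control.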

[2] = test system: Trichophyton mentagrophytes; assay: Antifungal activity against Trichophyton mentagrophytes 445 after 72 hr by microdilution broth method; format: functional; conditions: Trichophyton mentagrophytes, 445, 72 h; how it was run: as §1
[3] = test system: Mycobacterium tuberculosis; assay: Antimycobacterial activity against Mycobacterium tuberculosis H37Rv ATCC 27294 at 12.5 ug/ml by microplate alamar blue assay relative to control; format: functional
Chlorella vulgaris [4] = assay: Inhibition of photosynthesis in Chlorella vulgaris chloroplast assessed as reduction of oxygen evolution rate after 4 hr by spectrophotometric analysis; format: functional
Spinacia oleracea = assay: Inhibition of photosynthesis in Spinacia oleracea (spinach) chloroplast assessed as reduction of oxygen evolution rate after 4 hr by spectrophotometric analysis; format: functional
How it was run: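 Oxygen evolution rate was measured in spinach chloroplasts at 30 mg l⁻¹, read spectrophotometrically with 2,6-dichlorophenol–indophenol as electron acceptor.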

Chlorella vulgaris [5] = assay: Inhibition of photosynthesis in Chlorella vulgaris assessed as reduction of chlorophyll production at 0.1 mM/l after 7 days by spectrophotometric analysis; format: functional; conditions: 168 h
How it was run: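 Statically cultured Chlorella vulgaris suspensions were exposed to 0.1 mmol l⁻¹ compound, with 1% solvent in samples and control. After 7 days, chlorophyll was extracted into N,N-dimethylformamide and quantified spectrophotometrically.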

Aspergillus fumigatus [6] = assay: Antifungal activity against Aspergillus fumigatus 231 after 24 hr by microdilution broth method; format: functional; conditions: Aspergillus fumigatus, 231, 24 h
How it was run: (§2)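 Broth microdilution in RPMI 1640 buffered to pH 7.0 with 0.165 M MOPS; compounds dissolved in DMSO; drug-free controls included. Strains were kept on Sabouraud dextrose agar at 4 °C and passaged onto SDA before testing. Yeasts, conidia or sporangiospores were suspended in 0.85% saline to a stock of 1.0–5.0×10⁵ cfu ml⁻¹, then diluted 1:20 in medium. Plates were incubated statically at 35 °C.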

Pichia kudriavzevii [7] = assay: Antifungal activity against Pichia kudriavzevii E 28 after 48 hr by microdilution broth method; format: functional; conditions: E 28, 48 h; how it was run: as §2
Candida albicans [8] = assay: Antifungal activity against Candida albicans ATCC 44859 after 24 hr by microdilution broth method; format: functional; conditions: ATCC 44859, 24 h; how it was run: as §2
Lichtheimia corymbifera [9] = assay: Antifungal activity against Lichtheimia corymbifera 272 after 24 hr by microdilution broth method; format: functional; conditions: Lichtheimia corymbifera, 272, 24 h; how it was run: as §2
Pichia kudriavzevii [10] = assay: Antifungal activity against Pichia kudriavzevii E 28 after 24 hr by microdilution broth method; format: functional; conditions: E 28, 24 h; how it was run: as §2
Nakaseomyces glabratus [11] = assay: Antifungal activity against Candida glabrata 20/I after 24 hr by microdilution broth method; format: functional; how it was run: as §2
Aspergillus fumigatus [12] = assay: Antifungal activity against Aspergillus fumigatus 231 after 48 hr by microdilution broth method; format: functional; conditions: Aspergillus fumigatus, 231, 48 h; how it was run: as §2
Trichosporon beigelii [13] = assay: Antifungal activity against Trichosporon beigelii 1188 after 24 hr by microdilution broth method; format: functional; conditions: Trichosporon beigelii, 1188, 24 h; how it was run: as §2
Candida albicans [14] = assay: Antifungal activity against Candida albicans ATCC 44859 after 48 hr by microdilution broth method; format: functional; conditions: ATCC 44859, 48 h; how it was run: as §2
Trichosporon beigelii [15] = assay: Antifungal activity against Trichosporon beigelii 1188 after 48 hr by microdilution broth method; format: functional; conditions: Trichosporon beigelii, 1188, 48 h; how it was run: as §2
Candida tropicalis [16] = assay: Antifungal activity against Candida tropicalis 156 after 48 hr by microdilution broth method; format: functional; conditions: Candida tropicalis, 156, 48 h; how it was run: as §2
Candida tropicalis [17] = assay: Antifungal activity against Candida tropicalis 156 after 24 hr by microdilution broth method; format: functional; conditions: Candida tropicalis, 156, 24 h; how it was run: as §2
Nakaseomyces glabratus [18] = assay: Antifungal activity against Candida glabrata 20/I after 48 hr by microdilution broth method; format: functional; how it was run: as §2
Lichtheimia corymbifera [19] = assay: Antifungal activity against Lichtheimia corymbifera 272 after 48 hr by microdilution broth method; format: functional; conditions: Lichtheimia corymbifera, 272, 48 h; how it was run: as §2

O=C(/C=C/c1ccc(O)cc1)c1cnccn1
MIC80 [1]: 125 µM (≈ 28.3 µg/mL)
MIC80 [2]: 62.5 µM (≈ 14.1 µg/mL)
inhibition at 12.5 µg/mL [3]: 42%

CC(C)Cc1cnc(C(=O)/C=C/c2ccc(O)cc2)cn1
IC50 (Chlorella vulgaris [4]): 232 µM
IC50 (Spinacia oleracea): 235 µM
MIC80 [1]: > 500 µM
MIC80 [2]: > 500 µM
inhibition at 100 µM (Chlorella vulgaris [5]): 35%
inhibition at 12.5 µg/mL [3]: 63%

CCCCc1cnc(C(=O)/C=C/c2ccc(O)cc2)cn1
IC50 (Chlorella vulgaris [4]): 265 µM
IC50 (Spinacia oleracea): 306 µM
MIC80 [1]: 62.5 µM (≈ 17.6 µg/mL)
MIC80 [2]: 31.2 µM (≈ 8.82 µg/mL)
inhibition at 100 µM (Chlorella vulgaris [5]): 10%
inhibition at 12.5 µg/mL [3]: 51%

CCCc1cnc(C(=O)/C=C/c2ccc(O)cc2)cn1
IC50 (Chlorella vulgaris [4]): 514 µM
IC50 (Spinacia oleracea): 399 µM
MIC80 [1]: 62.5 µM (≈ 16.8 µg/mL)
MIC80 [2]: 31.2 µM (≈ 8.38 µg/mL)
inhibition at 100 µM (Chlorella vulgaris [5]): 12%
inhibition at 12.5 µg/mL [3]: 35%

CN(C)c1ccc(/C=C/C(=O)c2cnccn2)cc1
MIC80 [1]: > 62.5 µM
MIC80 [2]: > 62.5 µM
inhibition at 12.5 µg/mL [3]: 26%

CC(C)Cc1cnc(C(=O)/C=C/c2ccc(N(C)C)cc2)cn1
MIC80 [1]: > 250 µM
MIC80 [2]: 250 µM (≈ 77.4 µg/mL)
inhibition at 12.5 µg/mL [3]: 10%

CCCCc1cnc(C(=O)/C=C/c2ccc(N(C)C)cc2)cn1
MIC80 [1]: > 250 µM
MIC80 [2]: > 250 µM
inhibition at 12.5 µg/mL [3]: 0%

CCCc1cnc(C(=O)/C=C/c2ccc(N(C)C)cc2)cn1
MIC80 [1]: > 250 µM
MIC80 [2]: > 250 µM
inhibition at 12.5 µg/mL [3]: 8%

CCCCCCCCSc1cc(C(N)=S)ccn1
IC50 (Chlorella vulgaris [4]): 48 µM
IC50 (Spinacia oleracea): 72 µM
inhibition at 100 µM (Chlorella vulgaris [5]): 100%

CC(C)(C)c1ncc(C(=O)Nc2cc(O)cc(Cl)c2)nc1Cl
IC50 (Chlorella vulgaris [4]): 99 µM
IC50 (Spinacia oleracea): 105 µM

CC(C)(C)c1cnc(C(=O)Nc2cccc(O)c2)cn1
IC50 (Chlorella vulgaris [4]): 329 µM
IC50 (Spinacia oleracea): 478 µM

COc1cc(/C=C/C(=O)c2cnccn2)ccc1O
MIC80 [2]: 125 µM (≈ 32 µg/mL)
inhibition at 12.5 µg/mL [3]: 35%

COc1cc(/C=C/C(=O)c2cnc(CC(C)C)cn2)ccc1O
MIC80 [2]: 250 µM (≈ 78.1 µg/mL)
inhibition at 12.5 µg/mL [3]: 53%

CCCCc1cnc(C(=O)/C=C/c2ccc(O)c(OC)c2)cn1
MIC80 [2]: > 100 µM
inhibition at 12.5 µg/mL [3]: 45%

CCCc1cnc(C(=O)/C=C/c2ccc(O)c(OC)c2)cn1
MIC80 [2]: > 125 µM
inhibition at 12.5 µg/mL [3]: 20%

O=C(/C=C/c1ccccc1O)c1cnccn1
MIC80 (Aspergillus fumigatus [6]): 125 µM (≈ 28.3 µg/mL)
MIC80 (Pichia kudriavzevii [7]): 250 µM (≈ 56.6 µg/mL)
MIC80 (Candida albicans [8]): 62.5 µM (≈ 14.1 µg/mL)
MIC80 (Lichtheimia corymbifera [9]): 125 µM (≈ 28.3 µg/mL)
MIC80 (Pichia kudriavzevii [10]): 125 µM (≈ 28.3 µg/mL)
MIC80 (Nakaseomyces glabratus [11]): 125 µM (≈ 28.3 µg/mL)
MIC80 (Aspergillus fumigatus [12]): 250 µM (≈ 56.6 µg/mL)
MIC80 (Trichosporon beigelii [13]): 125 µM (≈ 28.3 µg/mL)
MIC80 (Candida albicans [14]): 62.5 µM (≈ 14.1 µg/mL)
MIC80 (Trichosporon beigelii [15]): 250 µM (≈ 56.6 µg/mL)
MIC80 (Candida tropicalis [16]): 250 µM (≈ 56.6 µg/mL)
MIC80 [1]: 31.2 µM (≈ 7.07 µg/mL)
MIC80 [2]: 15.6 µM (≈ 3.53 µg/mL)
MIC80 (Candida tropicalis [17]): 125 µM (≈ 28.3 µg/mL)
MIC80 (Nakaseomyces glabratus [18]): 250 µM (≈ 56.6 µg/mL)
inhibition at 12.5 µg/mL [3]: 55%
MIC80 (Lichtheimia corymbifera [19]): 250 µM (≈ 56.6 µg/mL)

CC(C)Cc1cnc(C(=O)/C=C/c2ccccc2O)cn1
IC50 (Chlorella vulgaris [4]): 63 µM
IC50 (Spinacia oleracea): 144 µM
MIC80 [2]: 31.2 µM (≈ 8.82 µg/mL)
inhibition at 100 µM (Chlorella vulgaris [5]): 92%
inhibition at 12.5 µg/mL [3]: 20%

CCCCc1cnc(C(=O)/C=C/c2ccccc2O)cn1
IC50 (Chlorella vulgaris [4]): 147 µM
IC50 (Spinacia oleracea): 184 µM
MIC80 [1]: 15.6 µM (≈ 4.41 µg/mL)
MIC80 [2]: 3.91 µM (≈ 1.1 µg/mL)
inhibition at 100 µM (Chlorella vulgaris [5]): 89%
inhibition at 12.5 µg/mL [3]: 33%

CCCc1cnc(C(=O)/C=C/c2ccccc2O)cn1
IC50 (Chlorella vulgaris [4]): 100 µM
IC50 (Spinacia oleracea): 187 µM
MIC80 [1]: 7.81 µM (≈ 2.1 µg/mL)
MIC80 [2]: 7.81 µM (≈ 2.1 µg/mL)
inhibition at 100 µM (Chlorella vulgaris [5]): 68%
inhibition at 12.5 µg/mL [3]: 50%

CC(=O)N1CCN(c2ccc(OCC3COC(Cn4ccnc4)(c4ccc(Cl)cc4Cl)O3)cc2)CC1 (centres undefined) [KETOCONAZOLE]
MIC80 (Aspergillus fumigatus [6]): 7.81 µM (≈ 4.15 µg/mL)
MIC80 (Pichia kudriavzevii [7]): 1.95 µM (≈ 1.04 µg/mL)
MIC80 (Candida albicans [8]): ≤ 0.06 µM
MIC80 (Lichtheimia corymbifera [9]): 15.6 µM (≈ 8.31 µg/mL)
MIC80 (Pichia kudriavzevii [10]): 1.95 µM (≈ 1.04 µg/mL)
MIC80 (Nakaseomyces glabratus [11]): 0.49 µM (≈ 0.26 µg/mL)
MIC80 (Aspergillus fumigatus [12]): 7.81 µM (≈ 4.15 µg/mL)
MIC80 (Trichosporon beigelii [13]): ≤ 0.06 µM
MIC80 (Candida albicans [14]): ≤ 0.06 µM
MIC80 (Trichosporon beigelii [15]): ≤ 0.06 µM
MIC80 (Candida tropicalis [16]): 7.81 µM (≈ 4.15 µg/mL)
MIC80 [1]: 1.95 µM (≈ 1.04 µg/mL)
MIC80 [2]: 0.24 µM (≈ 0.128 µg/mL)
MIC80 (Candida tropicalis [17]): 3.91 µM (≈ 2.08 µg/mL)
MIC80 (Nakaseomyces glabratus [18]): 1.95 µM (≈ 1.04 µg/mL)
MIC80 (Lichtheimia corymbifera [19]): 15.6 µM (≈ 8.31 µg/mL)

NC(=O)c1cnccn1 [PYRAZINAMIDE]
inhibition at 12.5 µg/mL [3]: 100%
